From ChEMBL document CHEMBL4376891, “Benzenesulfonamide Derivatives as Calcium/Calmodulin-Dependent Protein Kinase Inhibitors and Antiviral Agents against Dengue and Zika Virus Infections” (J Med Chem, 2020)
Activity calls are given as the source filed them. The calls are words filed in the database; no cut-off is given here.

Tested on: Zika virus
Experiment: Antiviral activity against Zika virus infected in Stat1-/- mouse assessed as reduction in viral load at 4 to 8mg/kg/day, po dosed immediately following viral infection followed by daily dosing for 3 days
Format: functional, organism-based
How it was run: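 Stat1-/- mice infected with DENV-2 NGC-N (1x10⁵ PFU iv) or ZIKV PRVABC59 (5x10⁴ PFU sc, footpad), with oral dosing or PBS starting immediately. Serum was taken from the submandibular vein on day 3 post-infection. Viremia was measured by plaque assay and reported as individual values and mean; n = 5.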

COc1ccc(S(=O)(=O)N(CCCC(=O)C2CCCCCC2)c2ccccc2)cc1
Activity: Active
